Measured values: ChEMBL document CHEMBL5620421, “2,6-Disubstituted 7-(naphthalen-2-ylmethyl)-7H-purines as a new class of potent antitubercular agents inhibiting DprE1” (Eur J Med Chem, 2023)
In brackets after ≈: the same amount, converted by molar mass. Activity calls are given as the source filed them. No cut-off for these calls is given here.

Tests used:
Staphylococcus aureus [1] = assay: Antibacterial activity against Staphylococcus aureus C1947 assessed as inhibition of bacterial growth incubated for 24 to 48 hrs by microdilution broth method; assay type: functional, organism-based; conditions: time 24-48 hrs
Method in brief: (§1)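 Clinical isolates kept at –70 °C and subcultured twice on Mueller-Hinton agar, using the second subculture. Broth microdilution in Mueller-Hinton broth at pH 7.4 with two-fold serial compound dilutions and DMSO ≤1% final. Inoculum was 10 μL of a 1.5 × 10⁸ CFU/mL suspension. Incubated at 36 °C ± 1 °C and read at 24 h and 48 h. MIC taken as 95% growth inhibition.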

Klebsiella pneumoniae [2] = assay: Antibacterial activity against ESBL positive Klebsiella pneumoniae C1914 assessed as inhibition of bacterial growth incubated for 24 to 48 hrs by microdilution broth method; assay type: functional, organism-based; conditions: time 24-48 hrs; method in brief: as §1
Mycobacterium avium [3] = assay: Antitubercular activity against Mycobacterium avium CNCTC My 330/88 assessed as inhibition of bacterial growth measured after 14 days of incubation by Sulas semisynthetic medium based assay; assay type: functional; conditions: CNCTC My 330/88, 336 h, time 14 day
Method in brief: (§2)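 M. avium was tested by the micromethod in Sula's semisynthetic medium. Compounds in DMSO at 1000 to 0.5 μmol/L. Incubation at 37 °C, read at 14 and 21 days. MIC is the lowest concentration giving >99% growth inhibition.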

Mycobacterium kansasii [4] = assay: Antitubercular activity against Mycobacterium kansasii CNCTC My 235/80 assessed as inhibition of bacterial growth measured after 14 days of incubation by Sulas semisynthetic medium based assay; assay type: functional; conditions: CNCTC My 235/80, 336 h, time 14 day
Method in brief: (§3)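 Micromethod in Sula's semisynthetic medium. MIC is the lowest concentration inhibiting >99% of the mycobacterial population. Isoniazid was the standard.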

Klebsiella pneumoniae [5] = assay: Antibacterial activity against ESBL negative Klebsiella pneumoniae C1950 assessed as inhibition of bacterial growth incubated for 24 to 48 hrs by microdilution broth method; assay type: functional, organism-based; conditions: time 24-48 hrs; method in brief: as §1
Enterococcus faecium = assay: Antibacterial activity against vancomycin-resistant Enterococcus faecium assessed as inhibition of bacterial growth incubated for 24 to 48 hrs by microdilution broth method; assay type: functional, organism-based; conditions: time 24-48 hrs
Method in brief: (§4)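 Clinical isolates, stored at −70 °C, were passaged twice on Mueller-Hinton agar. Broth microdilution in Mueller-Hinton broth, pH 7.4, with twofold serial dilutions. DMSO was at most 1% final. Inoculum 1.5 × 10⁸ CFU/mL suspension. MIC is 95% growth inhibition, read after 24 and 48 h at 36 °C.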

[6] = system: Mycobacterium tuberculosis; assay: Antitubercular activity against Mycobacterium tuberculosis CNCTC My 331/88 (H37Rv) assessed as inhibition of bacterial growth measured after 21 days of incubation by Sulas semisynthetic medium based assay; assay type: functional; conditions: 504 h, time 21 day
Method in brief: (§5)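 Micromethod MIC in Sula's semisynthetic medium. MIC is the lowest concentration inhibiting >99% of the mycobacterial population. Isoniazid was the standard drug.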

Mycobacterium kansasii [7] = assay: Antitubercular activity against Mycobacterium kansasii CNCTC My 235/80 assessed as inhibition of bacterial growth measured after 7 days of incubation by Sulas semisynthetic medium based assay; assay type: functional; conditions: CNCTC My 235/80, 168 h, time 7 day; method in brief: as §3
[8] = system: Mycobacterium tuberculosis; assay: Antitubercular activity against Mycobacterium tuberculosis CNCTC My 331/88 (H37Rv) assessed as inhibition of bacterial growth measured after 14 days of incubation by Sulas semisynthetic medium based assay; assay type: functional; conditions: 336 h, time 14 day; method in brief: as §5
Escherichia coli = assay: Antibacterial activity against Escherichia coli A1235 assessed as inhibition of bacterial growth incubated for 24 to 48 hrs by microdilution broth method; assay type: functional, organism-based; conditions: time 24-48 hrs; method in brief: as §1
Mycobacterium kansasii [9] = assay: Antitubercular activity against Mycobacterium kansasii CNCTC My 235/80 assessed as inhibition of bacterial growth measured after 21 days of incubation by Sulas semisynthetic medium based assay; assay type: functional; conditions: CNCTC My 235/80, 504 h, time 21 day; method in brief: as §3
[10] = system: Staphylococcus epidermidis; assay: Antibacterial activity against Staphylococcus epidermidis C1936 assessed as inhibition of bacterial growth incubated for 24 to 48 hrs by microdilution broth method; assay type: functional, organism-based; conditions: time 24-48 hrs; method in brief: as §1
Pseudomonas aeruginosa = assay: Antibacterial activity against multidrug-resistant Pseudomonas aeruginosa A1245 assessed as inhibition of bacterial growth incubated for 24 to 48 hrs by microdilution broth method; assay type: functional, organism-based; conditions: time 24-48 hrs; method in brief: as §4
Mycobacterium avium [11] = assay: Antitubercular activity against Mycobacterium avium CNCTC My 330/88 assessed as inhibition of bacterial growth measured after 21 days of incubation by Sulas semisynthetic medium based assay; assay type: functional; conditions: CNCTC My 330/88, 504 h, time 21 day; method in brief: as §2
Staphylococcus aureus [12] = assay: Antibacterial activity against methicilin-resistant Staphylococcus aureus C1923 assessed as inhibition of bacterial growth incubated for 24 to 48 hrs by microdilution broth method; assay type: functional, organism-based; conditions: time 24-48 hrs; method in brief: as §4
[13] = Selectivity index, ratio of IC50 for cytotoxicity against human HepG2 cells by MTT assay to MIC99 for antitubercular activity against Mycobacterium tuberculosis CNCTC My 331/88 (H37Rv) assessed as inhibition of bacterial growth measured after 14 days of incubation; assay type: functional; conditions: time 14 day
Method in brief: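 HepG2 cells, 15 × 10³/well, were attached overnight and exposed 24 h to serial dilutions (DMSO ≤1%). Read by MTT at 0.5 mg/mL for 1 h and 570 nm. IC50 from 4-parameter regression, three independent experiments in triplicate. SI is HepG2 IC50 divided by H37Rv MIC99.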

HepG2 = assay: Cytotoxicity against human HepG2 cells incubated for 24 hrs by MTT assay; assay type: functional, cell-based; conditions: HepG2, 24 h
Method in brief: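 HepG2 cells in DMEM with 10% FBS, seeded at 15 × 10³ cells/well and attached overnight. Exposed for 24 h to serial dilutions prepared from DMSO stocks, final DMSO ≤1%. Then given fresh medium with 0.5 mg/mL MTT for 1 h at 37 °C. Formazan dissolved in DMSO and read at 570 nm. IC50 from 4-parameter nonlinear regression; three independent experiments in triplicate, mean ± SD.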

SMILES	Activity (Staphylococcus aureus [1])	Activity (Klebsiella pneumoniae [2])	MIC99 (Mycobacterium avium [3]) [µM]	MIC99 (Mycobacterium kansasii [4]) [µM]	Activity (Klebsiella pneumoniae [5])	Activity (Enterococcus faecium)	MIC99 [6] [µM]	MIC99 (Mycobacterium kansasii [7]) [µM]	MIC99 [8] [µM]	Activity (Escherichia coli)	MIC99 (Mycobacterium kansasii [9]) [µM]	Activity [10]	Activity (Pseudomonas aeruginosa)	MIC99 (Mycobacterium avium [11]) [µM]	Activity (Staphylococcus aureus [12])	Selectivity Index [13]	IC50 (HepG2) [µM]
CCN(CC)c1nc2ncn(Cc3ccc4ccccc4c3)c2c(=O)[nH]1	inactive	inactive	> 500	> 500	inactive	inactive	> 500	> 500	> 500	inactive	> 500	inactive	inactive	> 500	inactive	–	–
CCCNc1nc(N2CCOCC2)nc2ncn(Cc3ccc4ccccc4c3)c12	inactive	inactive	125 (≈ 50.3 µg/mL)	8 (≈ 3.22 µg/mL)	inactive	inactive	4 (≈ 1.61 µg/mL)	8 (≈ 3.22 µg/mL)	4 (≈ 1.61 µg/mL)	inactive	16 (≈ 6.44 µg/mL)	inactive	inactive	125 (≈ 50.3 µg/mL)	inactive	10.1	40.5
CCNc1nc(N2CCOCC2)nc2ncn(Cc3ccc4cc(F)ccc4c3)c12	inactive	inactive	> 500	16 (≈ 6.5 µg/mL)	inactive	inactive	8 (≈ 3.25 µg/mL)	16 (≈ 6.5 µg/mL)	4 (≈ 1.63 µg/mL)	inactive	16 (≈ 6.5 µg/mL)	inactive	inactive	> 500	inactive	10.18	40.7
CN(C)c1nc(N2CCOCC2)nc2ncn(Cc3ccc4ccccc4c3)c12	inactive	inactive	500 (≈ 194 µg/mL)	64 (≈ 24.9 µg/mL)	inactive	inactive	16 (≈ 6.22 µg/mL)	32 (≈ 12.4 µg/mL)	8 (≈ 3.11 µg/mL)	inactive	125 (≈ 48.6 µg/mL)	inactive	inactive	500 (≈ 194 µg/mL)	inactive	6.99	55.9
CCNc1nc(N2CCOCC2)nc2ncn(Cc3ccc4ccccc4n3)c12	inactive	inactive	> 250	64 (≈ 24.9 µg/mL)	inactive	inactive	8 (≈ 3.12 µg/mL)	64 (≈ 24.9 µg/mL)	4 (≈ 1.56 µg/mL)	inactive	64 (≈ 24.9 µg/mL)	inactive	inactive	> 250	inactive	24.08	96.4
CCCCNc1nc(N2CCOCC2)nc2ncn(Cc3ccc4ccccc4c3)c12	inactive	inactive	64 (≈ 26.7 µg/mL)	8 (≈ 3.33 µg/mL)	inactive	inactive	4 (≈ 1.67 µg/mL)	8 (≈ 3.33 µg/mL)	4 (≈ 1.67 µg/mL)	inactive	8 (≈ 3.33 µg/mL)	inactive	inactive	125 (≈ 52.1 µg/mL)	inactive	7.7	30.8
CSc1nc(N2CCOCC2)nc2ncn(Cc3ccc4ccccc4c3)c12	inactive	inactive	> 500	64 (≈ 25.1 µg/mL)	inactive	inactive	8 (≈ 3.13 µg/mL)	32 (≈ 12.5 µg/mL)	8 (≈ 3.13 µg/mL)	inactive	64 (≈ 25.1 µg/mL)	inactive	inactive	> 500	inactive	5.3	42.4
O=c1[nH]c(N2CCOCC2)nc2ncn(Cc3ccc(Cl)c(Cl)c3)c12	inactive	inactive	> 500	> 500	inactive	inactive	32 (≈ 12.2 µg/mL)	> 500	16 (≈ 6.08 µg/mL)	inactive	> 500	inactive	inactive	> 500	inactive	>7.8	> 125
CC(C)c1ccc(Cn2cnc3nc(N4CCOCC4)[nH]c(=O)c32)cc1	inactive	inactive	> 500	> 500	inactive	inactive	32 (≈ 11.3 µg/mL)	> 500	16 (≈ 5.65 µg/mL)	inactive	> 500	inactive	inactive	> 500	inactive	>7.8	> 125
CCSc1nc(N2CCOCC2)nc2ncn(Cc3ccc4ccccc4c3)c12	inactive	inactive	> 500	64 (≈ 26 µg/mL)	inactive	inactive	4 (≈ 1.62 µg/mL)	32 (≈ 13 µg/mL)	4 (≈ 1.62 µg/mL)	inactive	125 (≈ 50.7 µg/mL)	inactive	inactive	> 500	inactive	16.1	64.2
CNc1nc(N2CCOCC2)nc2ncn(Cc3ccc4ccccc4c3)c12	inactive	inactive	> 500	8 (≈ 3 µg/mL)	inactive	inactive	4 (≈ 1.5 µg/mL)	8 (≈ 3 µg/mL)	4 (≈ 1.5 µg/mL)	inactive	8 (≈ 3 µg/mL)	inactive	inactive	> 500	inactive	14.7	58.8
Clc1nc(N2CCOCC2)nc2ncn(Cc3ccc4ccccc4c3)c12	inactive	inactive	> 500	32 (≈ 12.2 µg/mL)	inactive	inactive	16 (≈ 6.08 µg/mL)	16 (≈ 6.08 µg/mL)	16 (≈ 6.08 µg/mL)	inactive	64 (≈ 24.3 µg/mL)	inactive	inactive	> 500	inactive	4.09	65.6
